Results reported in the EternaBench riboswitch data.

System: MS2 coat protein
Assay: apparent Kd, MS2 coat protein; higher = weaker binding; RNA-MaP array; FMN 200 µM where present
Procedure, shortened: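 The apparent Kd is reported as the median of filtered per-cluster binding-curve fits. To get these curves, designs transcribed by stalled E. coli RNA polymerase on Illumina sequencing-chip clusters were titrated with SNAP-549-labelled MS2 coat protein from 0.7 or 1.5 nM, doubling to 3 µM. Titrations were run without and then with constant ligand in 100 mM Tris-HCl pH 7.5, 80 mM KCl, 4 mM MgCl2, BSA, DTT, yeast tRNA and Tween-20, and green signal was normalised to red-channel RNA signal and control-cluster median Fmax.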

[1] = designed as: OFF switch for flavin mononucleotide, no ligand
[2] = ligand present: flavin mononucleotide, designed as: OFF switch for flavin mononucleotide
[3] = designed as: ON switch for flavin mononucleotide, no ligand
[4] = ligand present: flavin mononucleotide, designed as: ON switch for flavin mononucleotide

Sequence	apparent Kd [1]	apparent Kd [2]	apparent Kd [3]	apparent Kd [4]
GUCGUACAAGGAUAUACGGUGAGCUGUGAGUUAUCUGGGACACAUGAGGAUCACCCAUGUAGAAGGUGUCGACA	310 nM	470 nM	–	–
CUUUCGUGAGGAUAUGUGGCUUCAAUCGUGAGAUCGAGGCUACAGAAGGCACAUGAGGAUCACCCAUGUUCCUC	37.9 nM	388 nM	–	–
UGUUGUUUCAAGAAGGAUGUGUAUUUGUAUUCCAUAGGAUAUUGAGAAAUAGUUGCUCAAGUAUACAUGAGGAUCACCCAUGUU	–	–	14.2 nM	9.98 nM
GGUUGUCAUCGUCAUCCUUUCCGUACAUGAGGAUCACCCAUGUAGGAUAUGCUGCUCUCGGUGUGGCAGAAGGGCGUGUGUCUU	17 nM	18.7 nM	–	–
AGCCAACAUGAGGAUCACCCAUGUGUACGUUAUGUAGGAUAUCUGAUGCGCGCGUGCGCAAGAGAAGGACGAGACG	–	–	33.4 nM	21.2 nM
GGAAAUUAGCAAGGAUAUCGGCUCACUAUAACUUUAUGCCCUAGGACAUGAGGAUCACCCAUGUACGAGAAGGUGCUAACUACA	28.9 nM	30.7 nM	–	–
GCUAGUAUUGCAGGAUAUUGAGAAUAAUUAUUCCAAGAAGGGCAUAACAUGAGGAUCACCCAUGUAUUCCUUAGUGAUACUAGC	4.39 nM	4.44 nM	–	–
GACAGCGACACAGGAUAUGUCAAUUUUACAUGAGGAUCACCCAUGUCCGAAGCAGAAGGGUGAUCGCACGCACACUAAGCCAUG	–	–	86.5 nM	98.3 nM
CUGGUGUUAGGAUAUUCGAGGCUGCCUCGGAGACGAGGGUAGGAGAAGGGACAUGAGGAUCACCCAUGUGCUCC	34.4 nM	37.6 nM	–	–
CCUCUGUAAGGAUAUACGGAGACCACUGGAAUCAGUGGAAAGUAGAAGGUACAUGAGGAUCACCCAUGUGAGAA	86.6 nM	151 nM	–	–
CCGGAAACGGGUAGCCUGACAUGAGGAUCACCCAUGUGAUCAGAGGAUAUGGAUCCUAAUUGGAUCCAGAAGGCUGUUGGCUAC	–	–	73.4 nM	27.5 nM
CUACCUUAUGAGAAGGCGGUCAUGAAACAUGAUCGAGGAUAUCAUGUAAACAUGAGGAUCACCCAUGUAUGGGUAUUAUGGUAC	–	–	170 nM	33 nM
UUUUAGGCAGGAUAUACAUUUUUUUUAUUAUCCUCAUUAUUACAUGAGGAUCACCCAUGUAGAAGGGCCAUUUU	48.1 nM	50.2 nM	–	–
AGGUAACAUGAGGAUCACCCAUGUCAGGAUAUCAUAAAGAUUAGAUUAGAGAAGAGGUUGAGAAGGGACUAUAU	44.9 nM	38.4 nM	–	–
UCGUGGUCAGGAUAUACAUGAGGAUCACCCAUGUAAAAGAGCAUUAAGGAGAGACUACGUAGAAGGGACAAAUU	51.6 nM	47.2 nM	–	–
AGGUGACAUGAGGAUCACCCAUGUCAGGAUAUAUACACCGCCGGCGUGAAGCCAGCGGAUAGAAGGGACAAAAU	15.4 nM	16.9 nM	–	–
AAGACACAUCUAGGAUAUGGUGAUGCUCAGAACACAUGAGGAUCACCCAUGUAGCUUGUGUAUAAUCAGAAGGAGAACCGUGUA	–	–	36.4 nM	259 nM
AUUAGUAUCUAGGAUAUCUAGUACAUAGUAUCUAGAGAAGGAGAUACAUGAGGAUCACCCAUGUUCUGUGAUCU	204 nM	44.4 nM	–	–
UGAUAGGACAGAGGAUAUACGGCUAGGAGAUACUAGCCACUAUUCCUCACAUGAGGAUCACCCAUGUAGAAGGCUGUCCUAUCU	16.4 nM	119 nM	–	–
UAAUCUCAGAUAGGAUAUAUAGGAUGAUUUAAGACCGAACAUGAGGAUCACCCAUGUGAUUAUCUGUAGAAGGAUCAAUGACCC	–	–	285 nM	246 nM
ACAUGAGGAUCACCCAUGUUCGUUGAAGAAGGUACCAUUUACUUUAGUAGUAUUAAUUUAUUUGGUAAGGAUAUUCUCAUAAUU	–	–	15.9 nM	7.75 nM
UAGUAGAUCCGAGGAUAUACAAUCCGGAAACGGUACAUGAGGAUCACCCAUGUAGAAGGCGGAUCUACAGGUACUAAAGUACCG	6.19 nM	9.18 nM	–	–
CGCUACGUUUCGUAGCAGCUAGGUGAGGAUAUUCAAUUUUUCACAUGAGGAUCACCCAUGUAUGUGAAGAAGGCGCCUAGAAAA	–	–	11 nM	4.78 nM
